Compound activity from PubChem BioAssay.
Rows were chosen to be rich in hits. Some 1.2% of all compounds tested hit in one or more screens of this group.
HMGR II inh = inhibitors of class II HMG-CoA reductase from Enterococcus faecalis. purified E. faecalis HMGR, NADPH absorbance 340 nm kinetic. inhibition, % at 10 µM. 190,000 tested, 0.41% active;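 active means inhibition above a set limit, the median over all tested compounds plus 3 SD, cut at about 9.5% in these data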;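 further: enzyme runs in reverse so mevalonate oxidation gives rising NADPH absorbance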
S1P4 antagonist = blocks the human S1P4 receptor. 220,000 tested, 0.26% active. inhibition, % at 4.98 µM. AID 1510. S1P4-expressing cells, antagonist mode, reporter read-out; in the data active means inhibition above about 29%
Target sequence (O95977 whole entry, looked up): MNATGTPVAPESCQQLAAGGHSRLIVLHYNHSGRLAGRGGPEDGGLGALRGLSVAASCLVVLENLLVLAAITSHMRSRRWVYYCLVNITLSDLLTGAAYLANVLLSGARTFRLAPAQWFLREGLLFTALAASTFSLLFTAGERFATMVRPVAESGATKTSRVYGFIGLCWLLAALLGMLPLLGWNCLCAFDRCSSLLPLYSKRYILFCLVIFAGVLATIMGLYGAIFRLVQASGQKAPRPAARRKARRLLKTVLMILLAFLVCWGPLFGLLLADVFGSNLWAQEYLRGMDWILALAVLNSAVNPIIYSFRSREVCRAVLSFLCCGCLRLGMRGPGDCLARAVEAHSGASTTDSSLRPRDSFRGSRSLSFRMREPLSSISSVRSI
Rad51 HR inh = blocks human Rad51 in homologous recombination | Q06609 | hRad51 DNA strand exchange, fluorescence dequenching | inhibition, % at 10 µM | 200,000 tested, 0.085% active | AID 1385;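 active means inhibition above 40% at the single screening dose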
Target sequence (Q06609 whole entry, looked up): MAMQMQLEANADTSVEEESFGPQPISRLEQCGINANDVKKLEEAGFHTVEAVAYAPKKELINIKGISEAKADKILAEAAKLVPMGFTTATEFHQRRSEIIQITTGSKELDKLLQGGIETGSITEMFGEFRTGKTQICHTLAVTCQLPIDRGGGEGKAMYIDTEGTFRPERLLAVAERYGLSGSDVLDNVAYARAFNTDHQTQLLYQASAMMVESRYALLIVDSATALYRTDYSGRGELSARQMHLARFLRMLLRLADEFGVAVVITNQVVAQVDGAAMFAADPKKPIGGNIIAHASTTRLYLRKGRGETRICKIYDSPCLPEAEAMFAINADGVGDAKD
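System: hRad51 filaments on single-stranded DNA; reagent: Fluorescein- and BHQ1-tagged 47-mer duplex; compound dosing: one concentration, 10 µM final; timing: filaments 15 min 37 °C, then compound 30 min; measured by: fluorescein emission 520 nm, excitation 485 nm; benchmarks: per-plate controls and blanks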
S1P4 agonist = activates the human S1P4 receptor; O95977; activation, % at 4.98 µM; S1P4-expressing cell line, agonist reporter assay; 220,000 tested, 0.35% active; in the data active means activation above about 11%
S1P3 antag = S1P3 (human) receptor antagonism; Q99500; CHO S1P3 NFAT-BLA reporter, FRET fluorescence, antagonist mode; inhibition, % at 4.98 µM; 170,000 tested, 0.27% active;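 active means inhibition above the plate cutoff, the mean inhibition of test wells on that plate plus 3 SD, cut at about 28% in these data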;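 further: cells challenged with S1P at its EC80 of 0.8 µM; blue over green emission ratio from cleaved BLA substrate after 4 h stimulation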
Biofilm kill mix = mixture kills Candida albicans biofilm cells; 120,000 tested, 0.02% active; inhibition, % at 7.6 µM; AID 1242; C. albicans biofilm persisters + clotrimazole, fluorescence viability; primary screen in compound mixtures of four per well;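 further: compounds exposed to preformed 24 h biofilms for 48 h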
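Incubation: 24 h biofilm formation, then 48 h compound exposure, 37 °C | Material: C. albicans biofilms | Buffer or medium: RPMI/MOPS medium, pH 7.0 | Measured by: 2-h Alamar Blue fluorescence, 535/590 nm excitation/emission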
S1P4 agonist cf = human S1P4 agonism, confirmation; shares compounds with S1P4 agonist; S1P4 agonist cell-based reporter assay; activation, % at 4.98 µM; 740 tested, 7% active; AID 1523; in the data active means activation above about 12%
S1P1 agonist = human S1P1 agonism as S1P4 agonist counter-screen; AID 1563; 740 tested, 4% active; shares compounds with S1P4 agonist; activation, % at 4.98 µM; S1P1 agonist cell-based assay, activation; in the data active means activation above about 21%
Of the large screens only hits and unclear results are named; the others gave an inactive call (follow-up assays come after a bar, where shown).

O=C(O)c1ccc(N/N=C/c2ccc(-c3cccc(Cl)c3)o2)cc1	S1P4 agonist 13 (no result: HMGR II inh) | S1P4 agonist cf inactive | S1P1 agonist inactive
Brc1ccc(-c2nnc(Cc3ccccc3)o2)cc1	none (no result: HMGR II inh)
COc1ccc(-n2c(C)c([N+](=O)[O-])c3ccc(O)c(CN(C)C)c32)cc1	none (no result: Rad51 HR inh, S1P3 antag, Biofilm kill mix)
Clc1ccc(/C=C\c2nccc3c2[nH]c2ccccc23)cc1	S1P4 agonist 23 | S1P4 agonist cf 25 | S1P1 agonist 84
O=C(NCC1CCCO1)/C(=C/c1ccccc1)NC(=O)c1ccccc1 (stereo not drawn)	S1P4 agonist 28 | S1P4 agonist cf inactive | S1P1 agonist inactive
COCCn1c(C)cc(/C=C2/NC(=O)N(c3cccc(Cl)c3)C2=O)c1C	S1P4 agonist 105 | S1P4 agonist cf inactive | S1P1 agonist inactive
C=CCn1c(=N)c(C(=O)NCCCOC)cc2c(=O)n3cc(C)ccc3nc21	S1P4 agonist 12 (no result: Rad51 HR inh, Biofilm kill mix) | S1P4 agonist cf inactive | S1P1 agonist inactive
O=C(CNC(=O)c1ccc(F)cc1)N/N=C/c1cn[nH]c1-c1ccccc1	S1P4 agonist 16 | S1P4 agonist cf inactive | S1P1 agonist inactive
O=C(NC(=S)NCC1CCCO1)c1ccco1 (stereo not drawn)	S1P4 agonist 14 | S1P4 agonist cf inactive | S1P1 agonist inactive
CCOC(=O)C(=O)Nc1ccc(OC)c(Cl)c1	none (no result: Rad51 HR inh)
COC(=O)/C(C#N)=C/c1c(Oc2cccc(C)c2)nc2ccccn2c1=O	none (no result: HMGR II inh, Rad51 HR inh)
COc1ccc(CN(Cc2cccn2C)C(=O)c2cc3cc(OC)ccc3[nH]2)cc1	none (no result: HMGR II inh, Rad51 HR inh)
COc1ccc(C)cc1NC(=O)c1cnc2n(c1=O)CCS2	S1P4 agonist 17 | S1P4 agonist cf inactive | S1P1 agonist inactive
CCOC(=O)C1=C(N)Oc2c(oc(CO)cc2=O)C1c1c(F)cccc1Cl (stereo not drawn)	none (no result: Biofilm kill mix)
O=S(=O)(CCNCc1cccs1)c1ccc(Cl)cc1	S1P4 agonist 36 (no result: HMGR II inh) | S1P4 agonist cf inactive | S1P1 agonist inactive
CCOC(=O)C1CCCCN1C(=O)CCc1c(C)nc2cc(-c3ccccc3)nn2c1C (stereo not drawn)	none (no result: Rad51 HR inh, Biofilm kill mix)
O=C(O)c1ccc(N/N=C/c2ccc(-c3ccc(Cl)cc3Cl)o2)cc1	S1P4 agonist 16 (no result: HMGR II inh, Rad51 HR inh) | S1P4 agonist cf inactive | S1P1 agonist 26
CCn1c(SCc2ccc(F)cc2)nc2c(c1=O)SCC2	none
CCOC(=O)CC1C(=O)NCCN1S(=O)(=O)c1ccc(Br)cc1 (stereo not drawn)	S1P4 agonist 11 | S1P4 agonist cf inactive | S1P1 agonist inactive
COc1cc(CC(=O)Nc2cccc(SC)c2)cc(OC)c1OC	S1P4 agonist 45 | S1P4 agonist cf inactive | S1P1 agonist inactive
O=C(Cc1ccccc1F)NCC(c1ccco1)N1CCCCC1 (stereo not drawn)	none
O=C(CSCc1ccc(Cl)cc1)Nc1ccc(S(=O)(=O)N2CCCCCC2)cc1	S1P4 agonist 15 | S1P4 agonist cf inactive | S1P1 agonist inactive
Cn1cc(CNC(=O)C23CC4CC(CC(C4)C2)C3)cn1	none (no result: S1P3 antag)
CC1CN(C(=O)COC(=O)c2ccc(NC(=O)CC#N)cc2)CC(C)O1 (stereo not drawn)	S1P4 agonist 11 | S1P4 agonist cf inactive | S1P1 agonist inactive
N#Cc1c[nH]n2c(=O)c3c(nc12)CCCC3	none (no result: Rad51 HR inh, S1P3 antag, Biofilm kill mix)
CC(=O)NN1C(=O)c2ccc(Oc3ccc([N+](=O)[O-])cc3)cc2C1=O	none (no result: S1P3 antag, Biofilm kill mix)
COc1cc(C(=O)NCC(=O)N/N=C/c2ccc(OC(=O)c3ccco3)cc2)cc(OC)c1OC	S1P4 agonist 21 (no result: Rad51 HR inh) | S1P4 agonist cf inactive | S1P1 agonist inactive
O=C1C2C3C=CC(C3)C2C(=O)N1CCCCCCN1C(=O)C2C3C=CC(C3)C2C1=O (stereo not drawn)	none
COc1ccc(CC(=O)Nc2nc(-c3cc(OC)ccc3OC)cs2)cc1	none
CC(=O)NN1C(=O)c2ccc(Oc3ccc4c(c3)C(=O)N(NC(C)=O)C4=O)cc2C1=O	S1P4 agonist 23 | S1P4 agonist cf inactive | S1P1 agonist inactive
Cc1ccc(N(CC(=O)NCc2cccnc2)S(C)(=O)=O)cc1C	none (no result: Biofilm kill mix)
CCOc1cc(NC(=O)C2CCCCC2)c(OCC)cc1NC(=O)c1ccccn1	none
N#Cc1ccc(/C=C\c2nccc3c2[nH]c2ccccc23)cc1	S1P4 agonist 13 | S1P4 agonist cf inactive | S1P1 agonist inactive
CCC(=O)Nc1ccc(NC(=O)c2ccccc2)nc1	none
CCOc1ccc(S(=O)(=O)n2c(C)nc3ccccc32)cc1	S1P4 agonist 14 (no result: Biofilm kill mix) | S1P4 agonist cf inactive | S1P1 agonist inactive
Cc1c(C)c2cc(Cl)c(O)c(CN3CCN(C)CC3)c2oc1=O	S1P4 agonist 15 (no result: S1P3 antag, Biofilm kill mix) | S1P4 agonist cf inactive | S1P1 agonist inactive
Brc1ccc(OCc2nnnn2-c2ccccc2)cc1	none
Cc1ccc2nc3c(cc(C(=O)NCC4CCCO4)c(=N)n3CCCOC(C)C)c(=O)n2c1 (stereo not drawn)	none (no result: Biofilm kill mix)
COc1ccc(O)c(C2=Nc3ccccc3N=C(c3ccco3)C2)c1	S1P4 agonist 69 (no result: S1P3 antag, Biofilm kill mix) | S1P4 agonist cf inactive | S1P1 agonist inactive
O=C(c1ccc(NS(=O)(=O)c2cccc3cccnc23)cc1)N1CCCCC1	S1P4 agonist 23 | S1P4 agonist cf inactive | S1P1 agonist inactive
Cn1c(Cn2cnc([N+](=O)[O-])n2)nnc1SCC(=O)Nc1ccc(Br)cc1	none
Cc1nn(Cc2nnc(SCC(=O)Nc3cccc(C(F)(F)F)c3)n2C)c(C)c1[N+](=O)[O-]	S1P4 agonist 56 (no result: HMGR II inh) | S1P4 agonist cf inactive | S1P1 agonist inactive
NS(=O)(=O)c1ccc(CCNC(=O)CCCC2=NS(=O)(=O)c3ccccc3N2)cc1	S1P4 agonist 17 (no result: Biofilm kill mix) | S1P4 agonist cf inactive | S1P1 agonist inactive
C=C(C)c1cccc(C(C)(C)NC(=O)Nc2ccc(Cl)cn2)c1	none
CCOC(=O)NC(NS(=O)(=O)c1ccccc1)(C(=O)OCC)C(F)(F)F (stereo not drawn)	none (no result: Rad51 HR inh)
C=CCn1c(=N)c(C(=O)NCCCOC)cc2c(=O)n3ccccc3nc21	S1P4 agonist 11 (no result: Biofilm kill mix) | S1P4 agonist cf inactive | S1P1 agonist inactive
N#Cc1ccc(CSc2nnc(-c3cccnc3)o2)cc1	S1P4 agonist 65 | S1P4 agonist cf inactive | S1P1 agonist inactive
COc1ccc(-n2cc(CNCCc3cscn3)c(-c3ccccc3Cl)n2)cc1	S1P4 agonist 112 | S1P4 agonist cf inactive | S1P1 agonist inactive
COC(/C=C/Nc1ccc(OC)cc1)=C(C#N)C#N	none (no result: S1P3 antag, Biofilm kill mix)
O=C(COC(=O)CCc1nc2ccccc2s1)NC(=O)NCc1ccco1	S1P4 agonist 17 | S1P4 agonist cf inactive | S1P1 agonist inactive
O=[N+]([O-])c1cccc(NC(=S)NCCc2ccccc2)c1	S1P4 agonist 20 | S1P4 agonist cf inactive | S1P1 agonist inactive
COC(=O)CSc1nc(N)c2c3c(sc2n1)C(c1ccccc1)SC(c1ccccc1)C3 (stereo not drawn)	none
